We go through five compounds from article PMC5817038 (Bioorganic & medicinal chemistry letters, 2018).

pIC50: −log10 of the molar value. Like-named read-outs stand apart in the source and are kept apart here.

The target of data set [1] is IDH1-R132H (Homo sapiens, UniProt O75874, R132H). It is filed as biochemical.
Data set [2] concerns wild-type IDH1. As to conditions: read-out: IC50 against wild-type IDH1 (reported); literature value; cited from earlier work.
Data set [3] has as its system IDH1-mutated glioma xenografts. The conditions noted are these: cited from earlier work.
The conditions of data set [4]: normal mice; cited from earlier work.
In data set [5] the test system is HCT116 colorectal carcinoma cell line expressing heterozygous IDH1-R132H. The data set is described as follows: Cell uptake of radiolabeled compounds, IDH1-mutated HCT116 vs isogenic WT-IDH1. It is filed as cell-based. The method in brief: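 Isogenic HCT116 lines expressing IDH1-R132H or wild-type IDH1 were incubated with the 125I-labelled iodo analogue or the 18F-labelled fluoro inhibitor, no-carrier-added, and cell-associated radioactivity was measured over time. Uptake ratio is mutant IDH1 over WT-IDH1 uptake. Three wells per point, mean ± SEM; Student's t-test, P < 0.05.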

Data set [6] relates to IDH1-mutated astrocytoma cell line (IMA). The data set is described as follows: Cell uptake of radiolabeled compounds, IDH1-mutated astrocytoma. It is filed as cell-based. As to conditions: time course. The method in brief: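 Radioiodinated or 18F-labelled test compounds, prepared no-carrier-added, were incubated with IDH1-mutated cells and their isogenic WT-IDH1 counterparts. Uptake was followed over time, starting at 5 min, and compared between mutant and WT lines as uptake ratios. Each condition was run in three wells, reported as mean ± SEM, with significance by Student's t-test.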

The subject of data set [7] is HCT116 IDH1-R132H tumor xenografts. The data set is described as follows: Tissue distribution in athymic mice bearing IDH1-mutated HCT116 tumor xenografts. It is filed as in vivo. Summed up: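 Athymic mice bearing IDH1-mutated HCT116 xenografts received either the 131I- or the 18F-labelled test compound, in separate groups. Tissues were sampled from 0.5 to 4 h after injection. Uptake is given as %ID/g, or as %ID for liver plus intestines. Five animals per time point, mean ± SEM. WT-IDH1 tumour-bearing mice were also examined at 1–4 h.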

The inhibition is the change of the read-out against control, counted positive when it falls. For orientation: pIC50 means −log10 of the IC50, conventionally taken in molar units.

Sequence of IDH1-R132H (O75874 whole entry R132H): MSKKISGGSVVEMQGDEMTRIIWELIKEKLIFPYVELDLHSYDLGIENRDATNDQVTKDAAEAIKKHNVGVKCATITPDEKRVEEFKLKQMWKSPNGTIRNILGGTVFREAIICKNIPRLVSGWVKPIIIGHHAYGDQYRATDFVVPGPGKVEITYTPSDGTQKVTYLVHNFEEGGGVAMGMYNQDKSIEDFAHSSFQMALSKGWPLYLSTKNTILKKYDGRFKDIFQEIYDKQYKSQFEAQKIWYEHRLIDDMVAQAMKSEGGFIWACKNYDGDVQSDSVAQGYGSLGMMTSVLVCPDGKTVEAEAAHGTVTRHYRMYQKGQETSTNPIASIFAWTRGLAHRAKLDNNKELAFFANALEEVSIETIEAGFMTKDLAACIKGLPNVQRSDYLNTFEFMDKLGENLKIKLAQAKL

Consider `Cc1ccccc1C(C(=O)NC1CCCCC1)N(C(=O)Cn1ccnc1C)c1cccc(F)c1` (stereo not shown) [AGI-5198], for which the inhibition at 12.25 µM in data set [1] (read-out: enzyme inhibition (maximal)) is 100%. For the same compound, the pIC50 in data set [2] is under 4.00. In addition, in data set [3], the D-2-HG production result is “inhibit D-2-HG production” and the anti-tumor effect entry is listed as “anti-tumor effects”.

For `Cc1ccccc1C(C(=O)NC1CCCC1)N(C(=O)Cn1cnc2ccccc21)c1cccc(F)c1` (stereo not shown) [ML-309], the “blood-brain-barrier (BBB) permeability” value in data set [4] is “lack of blood-brain-barrier (BBB) permeability”.

Take `Cc1ccccc1C(C(=O)NC1CCCCC1)N(C(=O)Cn1ccnc1C)c1cccc([18F])c1` (stereo not shown) [[^18F]AGI-5198]: the “uptake ratio IDH1-mutated/WT-IDH1” value in data set [5] (HCT116, 5 min) is “about 1.6”; in data set [5] (HCT116, 30 min, remaining at that level until 120 min), about 2.0. The “uptake in IDH1-mutated vs WT-IDH1 cells” value in data set [6] is “higher only at 5 min but not thereafter”. In data set [7] (0.5-4 h), the “uptake and retention in brain” value was “very low”. For the same compound, the tumor uptake in data set [7] (0.5 h post injection) came to 0.84 ± 0.18 % ID/g; in data set [7] (4 h post injection) it was 0.33 ± 0.08 % ID/g. Besides, the blood activity is reported as 0.88 ± 0.16 % ID/g in data set [7] (30 min post injection) and ~ 0.1 % ID/g in data set [7] (4 h post injection). The “peak tumor-to-muscle ratio (TMR)” value in data set [7] (2 h) came to 2.5 ± 1.0. The “peak tumor-to-blood ratio (TBR)” value in data set [7] (4 h) came out at 3.0 ± 1.3. Further, in data set [7] (4 h post injection), the “liver and intestines, share of injected dose” value is recorded as 87 ± 7 % ID. The “stability against dehalogenation in vivo” value in data set [7] (mouse, in vivo) is on record as “stable against dehalogenation in vivo”.

As to `Cc1ccccc1C(C(=O)NC1CCCCC1)N(C(=O)Cn1ccnc1C)c1cccc(I)c1` (stereo not shown) [compound 1], in data set [1] (at 6.12 μM), the “enzyme inhibition (maximal)” value is listed as 100%.

As for `Cc1ccccc1C(C(=O)NC1CCCCC1)N(C(=O)CNc1ccc(F)nc1)c1cccc(F)c1` (stereo not shown) [compound 2], the “enzyme inhibition (maximal)” value in data set [1] (at 12.25 μM) is 71.3 ± 5.3%.
